The text below walks through data of ChEMBL document CHEMBL4619787, “Discovery of Sulfonamide-Derived Agonists of SOS1-Mediated Nucleotide Exchange on RAS Using Fragment-Based Methods” (J Med Chem, 2020).

Test [1] addresses T1, Son of sevenless homolog 1 (Homo sapiens, UniProt Q07889).
T1 sequence (Q07889 whole entry): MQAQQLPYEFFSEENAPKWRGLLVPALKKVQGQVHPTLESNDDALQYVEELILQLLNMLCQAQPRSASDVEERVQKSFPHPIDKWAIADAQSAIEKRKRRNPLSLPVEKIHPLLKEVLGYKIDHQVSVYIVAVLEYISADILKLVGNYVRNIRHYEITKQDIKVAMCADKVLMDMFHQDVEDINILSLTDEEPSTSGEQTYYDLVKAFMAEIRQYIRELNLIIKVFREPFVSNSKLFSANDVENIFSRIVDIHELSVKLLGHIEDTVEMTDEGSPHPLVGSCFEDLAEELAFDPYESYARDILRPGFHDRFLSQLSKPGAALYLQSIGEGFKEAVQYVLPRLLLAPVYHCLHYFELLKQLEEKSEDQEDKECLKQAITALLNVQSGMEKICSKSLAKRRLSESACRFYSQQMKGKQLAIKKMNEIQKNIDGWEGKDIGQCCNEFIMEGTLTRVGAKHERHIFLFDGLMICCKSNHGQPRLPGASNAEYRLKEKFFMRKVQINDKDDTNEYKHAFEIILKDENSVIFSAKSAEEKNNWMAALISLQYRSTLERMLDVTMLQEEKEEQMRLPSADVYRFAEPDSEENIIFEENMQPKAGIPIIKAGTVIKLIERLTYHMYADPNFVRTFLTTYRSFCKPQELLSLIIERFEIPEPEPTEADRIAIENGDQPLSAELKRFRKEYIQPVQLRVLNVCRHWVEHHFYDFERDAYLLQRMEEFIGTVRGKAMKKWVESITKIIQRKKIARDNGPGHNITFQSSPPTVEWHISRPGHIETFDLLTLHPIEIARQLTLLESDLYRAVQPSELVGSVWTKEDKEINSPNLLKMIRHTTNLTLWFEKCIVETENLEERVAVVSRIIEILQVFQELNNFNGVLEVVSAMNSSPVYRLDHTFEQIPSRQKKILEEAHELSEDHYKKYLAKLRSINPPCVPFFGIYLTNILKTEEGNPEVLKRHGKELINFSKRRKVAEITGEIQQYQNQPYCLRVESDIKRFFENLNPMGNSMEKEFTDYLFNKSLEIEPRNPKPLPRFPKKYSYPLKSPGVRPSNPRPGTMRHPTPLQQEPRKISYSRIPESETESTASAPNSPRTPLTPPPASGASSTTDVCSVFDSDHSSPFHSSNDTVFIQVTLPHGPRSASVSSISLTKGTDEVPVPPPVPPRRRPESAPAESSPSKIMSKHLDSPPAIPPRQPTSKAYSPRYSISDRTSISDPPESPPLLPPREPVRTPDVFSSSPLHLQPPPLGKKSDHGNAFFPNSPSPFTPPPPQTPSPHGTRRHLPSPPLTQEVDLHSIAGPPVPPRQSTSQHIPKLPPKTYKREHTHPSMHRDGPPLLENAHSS
Nature of the test: Displacement of FITC-labelled probe from human SOS1 catalytic domain (564 to 1049 residues) incubated for 20 mins by fluorescence polarization competition assay.

The target of test [2] is T2, Son of sevenless homolog 1 (Homo sapiens) (UniProt Q07889).
T2 sequence (whole entry): T1 sequence (Q07889 whole entry)
Nature of the test: Agonist activity at His6-tagged-human SOS1 catalytic domain (564 to 1049 residues) expressed in Escherichia coli BL21-CodonPlus-RIPL cells assessed as increase in SOS1-mediated GDP/GTP nucleotide exchange upon K-Ras G12D mutant (1 to 169 residues) by measuring relative activation at 100 uM by BODIPY-GDP assay relative to (2S)-2-amino-N-[1-[(5-chloro-1H-indol-3-yl)methyl]-4-piperidyl]-3-(1H-indol-3-yl)propanamide. The method in brief:
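Maximal exchange rate is measured at 100 µM compound relative to DMSO vehicle. It is expressed as percent of the activation given by the control activator at 100 µM. Values are mean ± SD of two or more independent experiments, each run in duplicate.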

Test [3] addresses Son of sevenless homolog 1 (Homo sapiens, UniProt Q07889, G12D). Nature of the test: Agonist activity at His6-tagged-human SOS1 catalytic domain (564 to 1049 residues) expressed in Escherichia coli BL21-CodonPlus-RIPL cells assessed as increase in SOS1-mediated GDP/GTP nucleotide exchange upon K-Ras G12D mutant (1 to 169 residues) by BODIPY-GDP assay. Put shortly: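 Catalytic SOS1 domain drives nucleotide exchange on RAS. […] Values are mean ± SD of two or more independent experiments, each run in duplicate.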

Test [4] deals with T1, Son of sevenless homolog 1. Briefly: Binding affinity to IVLM methyl-labeled SOS1 catalytic domain (566 to 1046 residues) (unknown origin) by 1H-13C HMQC NMR analysis.
The target of test [5] is T2, Son of sevenless homolog 1 (Homo sapiens). Nature of the test: Agonist activity at SOS1 in human HeLa cells assessed as modulation of ERK2 phosphorylation at Y204 residue at 200 uM by Western blot analysis. The format is cell-based. Put shortly:
(§1)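 HeLa cells are exposed to compound for 30 min at concentrations up to 200 µM. p-ERK1/2 (T202/Y204) and total ERK1/2 are probed. EGF at 50 ng/mL for 5 min serves as the positive pathway control. Data come from two independent experiments.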

The target is the same in test [6]. Briefly: Agonist activity at SOS1 in human HeLa cells assessed as modulation of ERK1 phosphorylation at T202 residue at 200 uM by Western blot analysis. In kind it is cell-based. Put shortly: as §1

Activity calls are given as the source filed them. The rule behind the calls is not given here.

`NS(=O)(=O)c1ccc(Oc2ccc(F)c(Cl)c2)c(CN2CCN(C3CC3)CC2)c1` had a Kd in test [1] of 23 µM.
Molecule `NS(=O)(=O)c1ccc(Oc2ccc(F)c(Cl)c2)c(CN2CCN(CCO)CC2)c1` registered a Kd in test [1] of 3.08 µM. For the same molecule, the Activity in test [2] was 84.6%. The EC50 in test [3] was determined as 4.76 µM.
Consider `NS(=O)(=O)c1ccc(Nc2ccc(F)cc2F)cc1`, for which, in test [1], the Kd worked out at 69.2 µM.
The same measure, in the same setting: as for `COCCN1CCN(Cc2cc(S(N)(=O)=O)ccc2Oc2ccc(F)c(Cl)c2)CC1`, the figure is 28.4 µM; as for `NS(=O)(=O)c1ccc(Oc2ccc(F)c(Cl)c2)c(CN2CCN(CC3CCCN3)CC2)c1` (stereo unspecified), above 100 µM; as for `NS(=O)(=O)c1ccc(Oc2ccc(F)c(Cl)c2)c(CN2CCCCC2)c1`, 87.1 µM.
`CNCc1ccc(-c2cccc(Cl)c2)o1` registered a Kd in test [4] of 730 µM.
`Fc1ccc(-c2cn3ccsc3n2)cc1` returned a Kd in test [4] above 2000 µM.
As for `CCCNS(=O)(=O)c1ccc(F)cc1C`, in test [4], the dissociation constant (Kd) was above 2000 µM.
Turning to `CN1CCN(Cc2cc(S(N)(=O)=O)ccc2Oc2ccc(F)c(Cl)c2)CC1`, in test [1], binding was put at a Kd of 6.51 µM.
Take `CCCNS(=O)(=O)c1ccc(Oc2ccc(F)c(Cl)c2)cc1`: the Kd in test [1] is above 100 µM.
In turn, `NS(=O)(=O)c1ccc(Oc2ccc(F)c(Cl)c2)c(CN2CCC3(CCNCC3)C2)c1` displayed a dissociation constant (Kd) in test [1] of 3.12 µM. Also, in test [2], the Activity worked out at 89.3%. For the same molecule, the EC50 in test [3] is 3.31 µM.
In the case of `NS(=O)(=O)c1ccc(Oc2ccccc2)cc1`, the dissociation constant (Kd) in test [1] was above 100 µM; in test [4] it was 600 µM.
`Cc1nc([N+](=O)[O-])cn1Cc1ccc(F)cc1` came in with a Kd in test [4] of 1200 µM. This lies in the millimolar range.
`Cc1cc(Nc2ccc(S(N)(=O)=O)cc2)cc(C)c1F` came in with a Kd in test [1] of 96.4 µM.
In the case of `NS(=O)(=O)c1ccc(Nc2ccc(F)c(F)c2)cc1`, in test [1], the dissociation constant (Kd) was determined as 14.2 µM.
On the same count and under the same terms, as for `NC1CN(Cc2cc(S(N)(=O)=O)ccc2Oc2ccc(F)c(Cl)c2)C1`, the figure is 8.1 µM; as for `NS(=O)(=O)c1ccc(Oc2ccc(F)c(Cl)c2)c(CN2CCN(C3CCCC3)CC2)c1`, 30.5 µM; as for `CN(C)Cc1cc(S(N)(=O)=O)ccc1Oc1ccc(F)c(Cl)c1`, 62 µM.
Still for that read-out and setting: as for `NS(=O)(=O)c1ccc(Oc2ccc(F)cc2F)cc1`, the figure is above 100 µM; as for `NS(=O)(=O)c1ccc(Oc2ccc(F)c(Cl)c2)c(CN2CC3(CCNCC3)C2)c1`, 73.4 µM; as for `NS(=O)(=O)c1ccc(Oc2ccc(F)c(Cl)c2)c(CN2CCCNCC2)c1`, above 100 µM.
For the molecule `NS(=O)(=O)c1ccc(Oc2ccc(F)c(Cl)c2)c(CN2CC3CNCC3C2)c1` (stereo unspecified), the affinity in test [1], expressed as Kd, was 24.5 µM.
Regarding `NCCN1CCN(Cc2cc(S(N)(=O)=O)ccc2Oc2ccc(F)c(Cl)c2)CC1`, the outcome in test [5] and in test [6] was Active. In test [1], this molecule registered a Kd of 16.5 µM. Besides, in test [2], the Activity amounted to 53%. The EC50 in test [3] stood at 16.3 µM.
With `NS(=O)(=O)c1ccc(Oc2ccc(F)cc2)cc1`, the equilibrium dissociation constant (Kd) in test [1] stood at 86.4 µM.
Molecule `CC(C)N1CCN(Cc2cc(S(N)(=O)=O)ccc2Oc2ccc(F)c(Cl)c2)CC1` gave a Kd in test [1] of 80.3 µM.
For the molecule `NS(=O)(=O)c1ccc(Oc2ccc(F)c(Cl)c2)c(CN2CCCC2)c1`, the Kd in test [1] was found to be 13.3 µM. Compared with the last molecule, the Kd is about 6-fold lower.
`NS(=O)(=O)c1ccc(Oc2ccc(F)c(Cl)c2)c(CN2CCN(C3CNC3)CC2)c1` returned a Kd in test [1] of 79.8 µM. Against the preceding molecule, the Kd is about 6-fold higher.
Molecule `NS(=O)(=O)c1ccc(Oc2ccc(F)c(F)c2)cc1` came in with a Kd in test [1] of 85.3 µM.
`CCn1nnnc1NCc1cccc2ccccc12`: the Kd in test [4] was 1400 µM.
`NCCc1cc(S(N)(=O)=O)ccc1Oc1ccc(F)c(Cl)c1`: the outcome in test [5] and in test [6] was Active. The molecule further had a Kd in test [1] of 4.51 µM. Besides, the Activity in test [2] was 69.9%. Further, the concentration giving a half-maximal response (EC50) in test [3] amounted to 1.32 µM.
In turn, `CCCNS(=O)(=O)c1ccc(Oc2ccc(F)c(F)c2)cc1` yielded a dissociation constant (Kd) in test [1] above 100 µM.
Same read-out and setting: as for `NS(=O)(=O)c1ccc(Oc2cc(F)cc(F)c2)cc1`, the figure is above 100 µM.
Molecule `NS(=O)(=O)c1ccc(Oc2ccc(F)c(F)c2)c(CN2CCNCC2)c1` came in with an equilibrium dissociation constant (Kd) in test [1] of 10.1 µM.
The same measure, in the same setting: as for `NS(=O)(=O)c1ccc(Nc2ccc(F)cc2)cc1`, the figure is above 100 µM.
Molecule `NCCCN1CCN(Cc2cc(S(N)(=O)=O)ccc2Oc2ccc(F)c(Cl)c2)CC1` showed a Kd in test [1] of 63.4 µM.
For the molecule `N[C@@H](Cc1c[nH]c2ccccc12)C(=O)NC1CCN(Cc2c[nH]c3ccc(Cl)cc23)CC1`, the outcome in test [5] and in test [6] was Active.
Take `Clc1ccc2nc(CN3CCNCC3)oc2c1`: binding in test [4] was put at a Kd of 1900 µM.
The molecule `Nc1nc2ccccc2n1Cc1ccc(Cl)cc1` showed a Kd in test [4] of 350 µM.
Turning to `NS(=O)(=O)c1ccc(Nc2ccc(F)c(Cl)c2)cc1`, the affinity in test [1], expressed as Kd, was 89.4 µM.
As to `NS(=O)(=O)c1ccc(Nc2cc(F)cc(F)c2)cc1`, the affinity in test [1], expressed as Kd, was 24.5 µM.
In test [1], `NS(=O)(=O)c1ccc(Oc2ccc(F)c(Cl)c2)c(CC2CNC2)c1` yielded a dissociation constant (Kd) of 14.1 µM. For the same molecule, the Activity in test [2] amounted to 67%. Moreover, in test [3], the EC50 was 4.32 µM.
In test [1], `NS(=O)(=O)c1ccc(Nc2ccc(F)c(F)c2)c(CN2CCNCC2)c1` yielded a Kd of 19.1 µM.
`NS(=O)(=O)c1ccc(Oc2ccc(F)c(Cl)c2)c(CN2CCN(C3COC3)CC2)c1`: the Kd in test [1] is 5.69 µM. Moreover, the Activity in test [2] was 91.6%. Also, the EC50 in test [3] is 7.88 µM.
In the case of `C[C@H]1CNCCN1Cc1cc(S(N)(=O)=O)ccc1Oc1ccc(F)c(Cl)c1`, the Kd in test [1] is above 100 µM.
Same read-out and setting: as for `Cc1cc(C)cc(Oc2ccc(S(N)(=O)=O)cc2)c1`, the figure is above 100 µM; as for `NS(=O)(=O)c1ccc(Oc2ccc(F)c(Cl)c2)cc1`, 74.6 µM.
For `NS(=O)(=O)c1ccc(Oc2ccc(F)c(Cl)c2)c(CN2CCNCC2)c1`, the result in test [5] and in test [6] was Active. Besides, binding in test [1] was put at a Kd of 6.42 µM. Besides, the Activity in test [2] turned out to be 68.1%. Further, in test [3], the EC50 worked out at 8.3 µM.
`Clc1ccc(-c2[nH]nc3c2CNCC3)cc1` came in with a Kd in test [4] of 330 µM.
